This is an account of results in ChEMBL document CHEMBL4196105, “Discovery of β-Arrestin Biased Ligands of 5-HT7R” (J Med Chem, 2018).

For series [1], the species on record is Homo sapiens. Kind of series: Selectivity index, ratio of Ki for human 5-HT2C receptor to Ki for human 5-HT7 receptor. Put shortly:
(§1)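 Selectivity index taken as Ki at the other 5-HT receptor subtype divided by Ki at 5-HT7R, each from [3H]LSD membrane binding run by the NIMH PDSP. Ki values are means of at least three experiments in triplicate.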

In series [2] the target is T1, 5-hydroxytryptamine receptor 7 (Homo sapiens, UniProt P34969). Kind of series: Agonist activity at tTA containing TCS cleavage site-fused 5-HT7 receptor (unknown origin) expressed in tTA-dependent luciferase reporter/TEV-fused beta-arrestin2 expressing HTLA cells assessed as induction of beta-arrestin2 recruitment after 22 hrs by Tango assay relative to 5-HT. It counts as functional, cell-based. Put shortly:
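HTLA cells (HEK293 stably expressing tTA-dependent luciferase reporter and β-arrestin2-TEV) transiently transfected with 5-HT7R-TCS-tTA. Plated in 1% dialysed FBS medium for 6 h, then given test compounds at 0.01 nM-100 μM final, about 22 h. Antagonist mode adds 1 μM 5-HT. BrightGlo luminescence read. Normalised to 5-HT (100%) and vehicle (0%). Three experiments, at least triplicate.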

The species entered for series [3] is Homo sapiens. Kind of series: Selectivity index, ratio of Ki for human 5-HT2A receptor to Ki for human 5-HT7 receptor. Put shortly:
as §1

Series [4] addresses T1, 5-hydroxytryptamine receptor 7. Kind of series: Displacement of [3H]LSD from human 5-HT7 receptor expressed in HEK cell membranes after 1.5 hrs by microbeta scintillation counting method.
The target in series [5] is T2, 5-hydroxytryptamine receptor 1A (Homo sapiens, UniProt P08908).
T2 sequence (P08908 whole entry): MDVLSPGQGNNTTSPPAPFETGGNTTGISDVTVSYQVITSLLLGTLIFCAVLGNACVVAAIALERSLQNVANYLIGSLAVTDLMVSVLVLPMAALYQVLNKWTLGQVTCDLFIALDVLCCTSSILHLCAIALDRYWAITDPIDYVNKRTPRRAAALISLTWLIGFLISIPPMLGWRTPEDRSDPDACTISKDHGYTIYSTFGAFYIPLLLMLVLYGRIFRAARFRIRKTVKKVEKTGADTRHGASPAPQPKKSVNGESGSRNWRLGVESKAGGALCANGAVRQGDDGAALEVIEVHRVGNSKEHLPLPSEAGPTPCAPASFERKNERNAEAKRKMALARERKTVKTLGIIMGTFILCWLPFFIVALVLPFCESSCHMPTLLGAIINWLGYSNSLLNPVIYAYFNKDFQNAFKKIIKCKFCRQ
Kind of series: Displacement of [3H]LSD from human 5-HT1A receptor expressed in HEK cell membranes after 1.5 hrs by microbeta scintillation counting method. Put shortly:
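Radioligand binding performed by the NIMH Psychoactive Drug Screening Program. Crude membranes from cells expressing recombinant receptor, with [3H]LSD, in 50 mM Tris-HCl, 10 mM MgCl2, 1 mM EDTA, pH 7.4. Eleven test concentrations. Incubated 1.5 h at room temperature, protected from light. Filtered onto PEI-soaked GF/B filters, then scintillation counting. IC50 converted to Ki; at least three experiments in triplicate.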

Series [6] is filed under the species Homo sapiens. Kind of series: Selectivity index, ratio of Ki for human 5-HT1A receptor to Ki for human 5-HT7 receptor. Put shortly: as §1
The target of series [7] is T1, 5-hydroxytryptamine receptor 7. Kind of series: Antagonist activity at tTA containing TCS cleavage site-fused 5-HT7 receptor (unknown origin) expressed in tTA-dependent luciferase reporter/TEV-fused beta-arrestin2 expressing HTLA cells assessed as inhibition of 5-HT-induced beta-arrestin2 recruitment after 22 hrs by Tango assay. It is filed as functional, cell-based.

The species entered for series [8] is Homo sapiens. Kind of series: Selectivity index, ratio of Ki for human 5-HT5A receptor to Ki for human 5-HT7 receptor. Put shortly: as §1
The test system of series [9] is Mus musculus. Kind of series: Sleep promoting activity in C57B1/6J mouse assessed as increase in total non-rapid eye movement sleep time at 30 mg/kg, ip measured over 8 hrs by electroencephalogram method. It is filed as functional. Put shortly:
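Adult male C57Bl/6J mice, 10 weeks old, with parietal EEG screw electrodes implanted under ketamine. EEG and EMG recorded for 8 h from 9 AM, starting one day before dosing as baseline. On test day, 30 mg/kg i.p. at the start of the light phase, with EEG/EMG recorded for 8 h and scored in 2-h bins. n = 6-9 per group; mean ± SEM versus vehicle.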

The target of a further series is CYP2C9 (Homo sapiens, UniProt P11712). Kind of series: Inhibition of CYP2C9 in human liver microsomes assessed as remaining activity at 10 uM using diclofenac as substrate preincubated for 5 mins followed by addition of NADPH generating system measured after 15 mins by LC-MS analysis. It is filed as ADME. As to conditions: probe diclofenac, read-out: Activity. Put shortly:
(§2)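 Human liver microsomes 0.25 mg/ml in 0.1 M phosphate, pH 7.4, with a probe cocktail: phenacetin 50 μM, diclofenac 10 μM, S-mephenytoin 100 μM, dextromethorphan 5 μM, midazolam 2.5 μM. Test compound at 10 μM versus 0 μM control. 5 min at 37 °C, then NADPH-generating system for 15 min. Acetonitrile quench; metabolites measured by LC/MS as % remaining activity.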

The nature of series [10]: Cmax in ICR mouse at 50 mg/kg, po by LC-MS/MS analysis. It is filed as ADME, organism-based. More on the design: dose 50 mg/kg, route oral. As to conditions: in vivo. The method, boiled down: (§3)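 Male ICR mice, 7~8 weeks, 30 ± 5 g; single dose 5 mg/kg IV (n = 5) or 50 mg/kg oral (n = 4). Plasma protein-precipitated with acetonitrile containing internal standard, then LC-MS/MS. Non-compartmental analysis; AUClast by trapezoidal rule. Mean ± SD.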

A short description of series [11]: AUC (0 to infinity) in ICR mouse at 5 mg/kg, iv by LC-MS/MS analysis. It is filed as ADME, organism-based. More on the design: dose 5 mg/kg, time infinity, route intravenous. To be noted: in vivo. Put shortly: as §3
Series [12] is described as follows: Apparent volume of distribution at steady state in ICR mouse at 5 mg/kg, iv by LC-MS/MS analysis. It is filed as ADME, organism-based. To be noted: in vivo, read-out: Vdss. The method, boiled down:
as §3

Series [13] in a line: Stability in human liver microsomes assessed as drug recovery at 1 uM preincubated for 5 mins followed by addition of NADPH generation system and measured after 30 mins by LC-MS analysis. It counts as ADME, microsome. To be noted: read-out: Drug recovery. Put shortly:
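Human liver microsomes 0.5 mg/ml in 0.1 M phosphate, pH 7.4, with 1 μM compound. Preincubated 5 min at 37 °C, then NADPH-generating system added for 30 min at 37 °C. Acetonitrile with internal standard added to stop the reaction, centrifuged, and supernatant analysed by LC/MS as % remaining.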

The next series has as its target CYP2D6 (Homo sapiens, UniProt P10635). Kind of series: Inhibition of CYP2D6 in human liver microsomes assessed as remaining activity at 10 uM using dextromethorphan as substrate preincubated for 5 mins followed by addition of NADPH generating system measured after 15 mins by LC-MS analysis. It is filed as ADME. To be noted: probe dextromethorphan, read-out: Activity. Put shortly: as §2

For series [14], the system named is Mus musculus. Kind of series: Toxicity in ICR mouse assessed as mortality at 5 mg/kg, iv. It is filed as organism-based. As to conditions: in vivo. The method, boiled down:
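Observed in male ICR mice (7~8 weeks, 30 ± 5 g; n = 5) during a pharmacokinetic study after a single intravenous dose. Mice were held at 23 ± 3° and about 55% ± 10% humidity with standard feed and tap water. Blood was drawn via carotid artery from 0.08 to 8 h after dosing.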

The target of another series is CYP3A4 (Homo sapiens, UniProt P08684). Kind of series: Inhibition of CYP3A4 in human liver microsomes assessed as remaining activity at 10 uM using midazolam as substrate preincubated for 5 mins followed by addition of NADPH generating system measured after 15 mins by LC-MS analysis. It counts as ADME. To be noted: probe midazolam, read-out: Activity. Put shortly:
as §2

The nature of series [15]: Oral bioavailability in ICR mouse at 50 mg/kg by LC-MS/MS analysis. To be noted: in vivo. It is filed as ADME, organism-based. The method, boiled down:
as §3

The structures appear in SMILES notation. Activity calls are given as the source filed them. The calls are words filed in the database; no cut-off is given here.

T1 sequence (P34969 whole entry, the tested form may be a part): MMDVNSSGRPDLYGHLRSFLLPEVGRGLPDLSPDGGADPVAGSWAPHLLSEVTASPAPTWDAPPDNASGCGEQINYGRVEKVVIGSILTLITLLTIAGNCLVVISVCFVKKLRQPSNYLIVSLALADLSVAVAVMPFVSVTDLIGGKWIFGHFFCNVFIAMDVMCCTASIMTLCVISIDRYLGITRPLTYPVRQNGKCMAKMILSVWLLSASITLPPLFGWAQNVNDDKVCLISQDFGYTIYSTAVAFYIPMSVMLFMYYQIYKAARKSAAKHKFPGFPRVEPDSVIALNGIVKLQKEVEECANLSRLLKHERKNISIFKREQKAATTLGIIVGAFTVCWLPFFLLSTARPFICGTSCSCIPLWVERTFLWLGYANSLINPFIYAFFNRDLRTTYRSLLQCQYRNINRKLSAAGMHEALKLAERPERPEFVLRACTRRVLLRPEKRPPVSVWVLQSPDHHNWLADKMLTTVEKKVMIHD
CYP2D6, sequence (P10635 whole entry): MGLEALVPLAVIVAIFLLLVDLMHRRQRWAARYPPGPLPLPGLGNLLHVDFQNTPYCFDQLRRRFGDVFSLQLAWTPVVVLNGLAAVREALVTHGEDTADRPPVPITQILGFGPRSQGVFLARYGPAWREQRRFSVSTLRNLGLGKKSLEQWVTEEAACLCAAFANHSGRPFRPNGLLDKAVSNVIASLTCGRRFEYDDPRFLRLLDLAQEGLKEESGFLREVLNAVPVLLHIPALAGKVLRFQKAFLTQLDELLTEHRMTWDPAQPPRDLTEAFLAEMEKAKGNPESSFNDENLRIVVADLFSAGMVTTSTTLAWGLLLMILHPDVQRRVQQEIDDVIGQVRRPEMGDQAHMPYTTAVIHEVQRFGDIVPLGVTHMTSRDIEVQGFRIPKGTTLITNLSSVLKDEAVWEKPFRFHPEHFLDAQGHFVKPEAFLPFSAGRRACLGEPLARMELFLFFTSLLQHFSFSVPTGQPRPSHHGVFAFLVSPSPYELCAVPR
CYP3A4, sequence (P08684 whole entry): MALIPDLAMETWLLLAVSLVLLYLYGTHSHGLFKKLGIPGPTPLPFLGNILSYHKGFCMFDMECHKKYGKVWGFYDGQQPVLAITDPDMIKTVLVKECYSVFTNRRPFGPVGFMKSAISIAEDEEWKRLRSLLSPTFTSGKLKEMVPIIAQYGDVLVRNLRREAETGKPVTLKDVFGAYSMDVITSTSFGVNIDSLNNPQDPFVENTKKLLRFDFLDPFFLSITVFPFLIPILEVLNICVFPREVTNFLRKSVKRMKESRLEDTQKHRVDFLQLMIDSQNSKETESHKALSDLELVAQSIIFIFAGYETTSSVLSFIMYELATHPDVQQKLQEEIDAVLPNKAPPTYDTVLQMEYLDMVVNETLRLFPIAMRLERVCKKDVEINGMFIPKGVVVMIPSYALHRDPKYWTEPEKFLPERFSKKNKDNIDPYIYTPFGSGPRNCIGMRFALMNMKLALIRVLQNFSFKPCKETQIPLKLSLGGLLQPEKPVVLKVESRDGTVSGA
CYP2C9, sequence (P11712 whole entry): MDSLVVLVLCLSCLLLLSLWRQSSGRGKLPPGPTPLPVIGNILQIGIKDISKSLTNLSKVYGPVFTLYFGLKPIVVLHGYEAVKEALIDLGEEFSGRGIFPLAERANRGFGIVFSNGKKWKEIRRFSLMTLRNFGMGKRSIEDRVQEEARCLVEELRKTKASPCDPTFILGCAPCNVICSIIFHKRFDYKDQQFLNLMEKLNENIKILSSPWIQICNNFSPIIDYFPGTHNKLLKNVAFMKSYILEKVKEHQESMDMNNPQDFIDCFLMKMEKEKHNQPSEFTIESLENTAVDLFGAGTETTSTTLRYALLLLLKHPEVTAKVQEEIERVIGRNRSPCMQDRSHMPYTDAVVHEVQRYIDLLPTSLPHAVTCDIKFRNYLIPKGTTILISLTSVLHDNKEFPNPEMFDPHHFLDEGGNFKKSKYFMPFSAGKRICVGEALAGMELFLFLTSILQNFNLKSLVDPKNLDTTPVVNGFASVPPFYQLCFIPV

For `Fc1ccc(-c2n[nH]c3c2CCNCC3)cc1`, the Ratio Ki in the series filed under Homo sapiens [1] worked out at 1.9; in the series filed under Homo sapiens [3], 1.7; in the series filed under Homo sapiens [6] it was 18. Moreover, the Emax in series [2] turned out to be 53.9%. For the same compound, the Ki in series [4] is 104 nM; in series [5] it was 1870 nM. For the same compound, the inhibition result in series [7] was “inactive”.
Consider `Cc1ccc(-c2noc3c2CCNCC3)cc1`, for which the Ratio Ki in the series filed under Homo sapiens [1] came to 1.3; in the series filed under Homo sapiens [3], 8.6; in the series listed under Homo sapiens [8], 70.9. Further, the Emax in [2] is 40.3%. In [5], this compound had a Ki greater than 10000 nM. Also, in series [7], the inhibition entry was “inactive”.
Take `Clc1ccc(-c2n[nH]c3c2CCNCC3)cc1`: the Activity was 21.4% with Mus musculus [9] and “Non-Toxic” in the series on Mus musculus [14]. Also, the activity at 0.25 h, 10 µM was greater than 100% on CYP2C9, 75.7% on CYP2D6 and 95.4% at CYP3A4. The compound further showed a peak concentration (Cmax) in series [10] of 11800 ng/mL. For the same compound, the Ratio Ki in the series listed under Homo sapiens [1] is 26.6; in the series filed under Homo sapiens [3], 6.2. Further, in [2], the maximal effect (Emax) was found to be 62.8%. The same compound showed an area under the curve AUC(0-inf) in series [11] of 5210 ng·h/mL. Moreover, the Vd in series [12] came out at 2.47 L/kg. The remaining at 0.5 h, 1 µM in [13] came to 82.4%. In series [5], this compound registered a Ki greater than 10000 nM. Besides, the bioavailability in [15] was 90.8%. The inhibition result in [7] is “inactive”.
